ChEMBL document CHEMBL3085739, “Design, synthesis, and biological evaluation of 2-oxo-3,4-dihydropyrimido[4,5-d]pyrimidinyl derivatives as new irreversible epidermal growth factor receptor inhibitors with improved pharmacokinetic properties” (J Med Chem, 2013)
Values after ≈ are worked out from the molar mass of the structure shown.

Assays:
[1] = target: Epidermal growth factor receptor (Homo sapiens, UniProt P00533, L858R/T790M); test: Inhibition of EGFR L858R/T790M double mutant (unknown origin) after 1.5 hrs by FRET-based Z'-Lyte assay; assay type: protein assay
Epidermal growth factor receptor, sequence (P00533 25-1210 T790M/L858R limits assumed): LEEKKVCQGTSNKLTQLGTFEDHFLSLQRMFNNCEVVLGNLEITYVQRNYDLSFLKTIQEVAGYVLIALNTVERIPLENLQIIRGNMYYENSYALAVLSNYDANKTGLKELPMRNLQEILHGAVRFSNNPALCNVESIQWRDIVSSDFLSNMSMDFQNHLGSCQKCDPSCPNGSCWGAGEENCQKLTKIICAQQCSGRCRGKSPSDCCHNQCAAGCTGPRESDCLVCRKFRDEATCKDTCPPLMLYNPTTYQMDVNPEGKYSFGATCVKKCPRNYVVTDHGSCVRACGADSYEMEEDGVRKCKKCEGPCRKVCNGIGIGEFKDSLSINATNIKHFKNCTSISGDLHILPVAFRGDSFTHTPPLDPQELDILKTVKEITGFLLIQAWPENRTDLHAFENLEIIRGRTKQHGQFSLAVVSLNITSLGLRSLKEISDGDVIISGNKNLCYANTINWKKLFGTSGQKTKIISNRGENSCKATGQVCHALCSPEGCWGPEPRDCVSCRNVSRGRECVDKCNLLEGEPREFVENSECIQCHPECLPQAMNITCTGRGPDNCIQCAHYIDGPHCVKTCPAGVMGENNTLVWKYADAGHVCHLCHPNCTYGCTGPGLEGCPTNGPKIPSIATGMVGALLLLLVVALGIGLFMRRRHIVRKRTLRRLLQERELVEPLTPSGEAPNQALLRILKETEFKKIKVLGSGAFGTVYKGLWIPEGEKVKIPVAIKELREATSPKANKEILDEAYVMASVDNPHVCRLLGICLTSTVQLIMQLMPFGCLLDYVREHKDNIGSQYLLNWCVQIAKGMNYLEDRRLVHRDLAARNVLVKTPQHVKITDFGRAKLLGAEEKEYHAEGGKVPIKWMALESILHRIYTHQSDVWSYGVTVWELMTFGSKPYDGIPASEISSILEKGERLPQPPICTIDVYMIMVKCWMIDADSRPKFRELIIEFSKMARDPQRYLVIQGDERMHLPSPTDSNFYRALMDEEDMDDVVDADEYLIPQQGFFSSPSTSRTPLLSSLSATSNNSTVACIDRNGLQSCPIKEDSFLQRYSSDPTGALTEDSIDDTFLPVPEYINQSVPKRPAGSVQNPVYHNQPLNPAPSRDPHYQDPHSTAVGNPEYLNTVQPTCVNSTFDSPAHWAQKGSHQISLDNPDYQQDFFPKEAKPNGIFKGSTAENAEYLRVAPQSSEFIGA

[2] = Thermodynamic aqueous solubility of the compound in PBS buffer at pH 6.8 after 24 hrs by HPLC analysis; assay type: physicochemical; settings: for solubility thermodynamic at 24 h: PBS buffer, pH 6.8, read-out: Therm_solubility
Method in brief: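 Compound was shaken in aqueous buffer at pH 6.8 for 24 h at ambient temperature; dissolved concentration was measured by HPLC.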

NCI-H1975 = test: Antiproliferative activity against human NCI-H1975 cells expressing EGFR L858R/T790M double mutant after 72 hrs by MTS assay; assay type: functional, cell-based; settings: NCI-H1975, 72 h
[3] = AUC (0 to infinity) in Sprague-Dawley rat at 5 mg/kg, iv by LC/MS analysis; assay type: ADME, organism-based; set-up: time infinity, dose 5 mg/kg, route intravenous; settings: plasma
Method in brief: (§1)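 Male Sprague-Dawley rats (180−220 g), n = 4 per route, single iv dose 5 mg/kg or oral gavage 25 mg/kg. Vehicle was 2% DMSO, 4% EtOH, 4% castor oil, 90% H2O. Orbital sinus blood was taken from 2 min to 72 h into heparinized tubes. Plasma levels were measured by LC/MS with propranolol internal standard and analysed by pharmacokinetic modelling.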

[4] = Clearance in Sprague-Dawley rat at 5 mg/kg, iv by LC/MS analysis; assay type: ADME, organism-based; set-up: dose 5 mg/kg, route intravenous; settings: in vivo; method in brief: as §1
[5] = Clearance in Sprague-Dawley rat at 25 mg/kg, po by LC/MS analysis; assay type: ADME, organism-based; set-up: dose 25 mg/kg, route oral; settings: in vivo; method in brief: as §1
[6] = Oral bioavailability in Sprague-Dawley rat at 25 mg/kg by LC/MS analysis; assay type: ADME, organism-based; settings: in vivo; method in brief: as §1
[7] = Cmax in Sprague-Dawley rat at 5 mg/kg, iv by LC/MS analysis; assay type: ADME, organism-based; set-up: dose 5 mg/kg, route intravenous; settings: in vivo; method in brief: as §1
[8] = Cmax in Sprague-Dawley rat at 25 mg/kg, po by LC/MS analysis; assay type: ADME, organism-based; set-up: dose 25 mg/kg, route oral; settings: in vivo; method in brief: as §1
[9] = AUC (0 to infinity) in Sprague-Dawley rat at 25 mg/kg, po by LC/MS analysis; assay type: ADME, organism-based; set-up: dose 25 mg/kg, route oral, time infinity; settings: plasma; method in brief: as §1

Compound | IC50 [1] [nM] | solubility thermodynamic at 24 h [2] [µg/mL] | IC50 (NCI-H1975) [nM] | AUC(0-inf) [3] [ng·h/mL] | clearance [4] [mL/min/kg] | CL/F [5] [mL/min/kg] | bioavailability [6] [%] | Cmax [7] [ng/mL] | Cmax [8] [ng/mL] | AUC(0-inf) [9] [ng·h/mL] | Therm solubility ([2]; buffer, pH 6.8, 24 h) [µg/mL]
C=CC(=O)N1CC[C@H](N2C(=O)N(C3CCCC3)Cc3cnc(Nc4ccc(N5CCN(C)CC5)cc4OC)nc32)C1 | 58.7 | 250 (≈ 446 µM) | 679 |  |  |  |  |  |  |  | 
C=CC(=O)N1CC[C@H](N2C(=O)N(Cc3ccccc3)Cc3cnc(Nc4ccc(N5CCN(C)CC5)cc4OC)nc32)C1 | 8.8 | 107 (≈ 184 µM) | 279 | 359 | 240 | 1040 | 24 | 784 | 102 | 418 | 
C=CC(=O)N1CC[C@H](N2C(=O)N(c3ccccc3)Cc3cnc(Nc4ccc(C5CCN(C)CC5)cc4)nc32)C1 | 16.2 | 310 (≈ 577 µM) | 311 |  |  | 335 |  |  | 359 | 1300 | 
C=CC(=O)Nc1cccc(N2C(=O)N(Cc3ccccc3)Cc3cnc(Nc4ccc(N5CCN(C)CC5)cc4OC)nc32)c1.CS(=O)(=O)O |  |  |  | 1570 | 53.3 |  |  | 4370 |  |  | 4
C=CC(=O)N1CC[C@H](N2C(=O)N(c3ccccc3)Cc3cnc(Nc4ccc(N5CCN(C)CC5)cc4)nc32)C1 | 29.1 | 976 (≈ 1810 µM) | 249 | 857 | 96.7 | 203 | 54 | 1520 | 783 | 2310 | 
C=CC(=O)N1CC[C@H](N2C(=O)N(c3ccccc3)Cc3cnc(Nc4ccc(N5CCN(C)CC5)c(Cl)c4)nc32)C1 | 35.6 | 214 (≈ 374 µM) | 89 |  |  |  |  |  |  |  | 
C=CC(=O)N1CC[C@H](N2C(=O)N(C(C)C)Cc3cnc(Nc4ccc(N5CCN(C)CC5)cc4OC)nc32)C1 | 864 | 2490 (≈ 4660 µM) | 3060 |  |  |  |  |  |  |  | 
C=CC(=O)N1CC[C@H](N2C(=O)N(C3CCCCC3)Cc3cnc(Nc4ccc(N5CCN(C)CC5)cc4OC)nc32)C1 | 42.9 | 763 (≈ 1330 µM) | 654 |  |  |  |  |  |  |  | 
C=CC(=O)N1CC[C@H](N2C(=O)N(c3ccccc3)Cc3cnc(Nc4cccc(N5CCN(C)CC5)c4)nc32)C1 | 97.9 | 714 (≈ 1330 µM) | 523 | 746 | 113 | 565 | 20 | 1820 | 291 | 760 | 
C=CC(=O)N1CC[C@H](N2C(=O)N(c3ccccc3)Cc3cnc(Nc4ccc(N5CCN(C)CC5)cc4OC)nc32)C1 | 15.2 | 1540 (≈ 2700 µM) | 111 | 962 | 86.7 | 200 | 44 | 1790 | 613 | 2120 | 
C=CC(=O)NCCN1C(=O)N(Cc2ccccc2)Cc2cnc(Nc3ccc(N4CCN(C)CC4)cc3OC)nc21 | > 1000 | 96.7 (≈ 174 µM) | > 10000 |  |  |  |  |  |  |  | 
C=CC(=O)N1CCC(N2C(=O)N(Cc3ccccc3)Cc3cnc(Nc4ccc(N5CCN(C)CC5)cc4OC)nc32)CC1 | 144 | 9.3 (≈ 15.6 µM) | 546 |  |  |  |  |  |  |  | 
C=CC(=O)N1CCC[C@H](N2C(=O)N(Cc3ccccc3)Cc3cnc(Nc4ccc(N5CCN(C)CC5)cc4OC)nc32)C1 | 204 | 129 (≈ 216 µM) | 1560 |  |  |  |  |  |  |  | 
C=CC(=O)N1CCC[C@@H](N2C(=O)N(Cc3ccccc3)Cc3cnc(Nc4ccc(N5CCN(C)CC5)cc4OC)nc32)C1 | 40.3 | 142 (≈ 237 µM) | 437 |  |  |  |  |  |  |  | 
C=CC(=O)N1CC[C@H](N2C(=O)N(c3ccccc3)Cc3cnc(Nc4ccc(CCN5CCN(C)CC5)cc4)nc32)C1 | 41.3 | 4350 (≈ 7680 µM) | 448 | 561 | 153 | 382 | 40 | 1410 | 232 | 1130 | 
C=CC(=O)N1CC[C@H](N2C(=O)N(c3ccccc3)Cc3cnc(Nc4ccc(N5CCN(C)CC5)c(OC)c4)nc32)C1 | 7.2 | 256 (≈ 450 µM) | 65 | 949 | 91.7 | 467 | 20 | 3410 | 420 | 948 | 
C=CC(=O)N1CC[C@H](N2C(=O)N(c3ccccc3)Cc3cnc(Nc4ccc(N5CCN(C)CC5)c(C(F)(F)F)c4)nc32)C1 | 55.5 | 60.9 (≈ 100 µM) | 196 |  |  |  |  |  |  |  | 
C=CC(=O)N1CC[C@H](N2C(=O)N(c3ccccc3)Cc3cnc(Nc4ccccc4)nc32)C1 | 235 | 3.5 (≈ 7.95 µM) | 1680 | 2030 | 41.7 | 95 | 44 | 6540 | 1670 | 4520 | 
C=CC(=O)NC1CCC(N2C(=O)N(Cc3ccccc3)Cc3cnc(Nc4ccc(N5CCN(C)CC5)cc4OC)nc32)CC1 (centres undefined) | 708 | 18.8 (≈ 30.8 µM) | 2680 |  |  |  |  |  |  |  | 
C=CC(=O)N1CC[C@@H](N2C(=O)N(Cc3ccccc3)Cc3cnc(Nc4ccc(N5CCN(C)CC5)cc4OC)nc32)C1 | 107 | 199 (≈ 341 µM) | 1550 |  |  |  |  |  |  |  | 
C=CC(=O)N1CC[C@H](N2C(=O)N(C)Cc3cnc(Nc4ccc(N5CCN(C)CC5)cc4OC)nc32)C1 | 525 | 1250 (≈ 2470 µM) | 1480 |  |  |  |  |  |  |  | 
C=CC(=O)N1CC[C@H](N2C(=O)N(c3ccccc3)Cc3cnc(Nc4ccc(N5CCN(C)CC5)c(F)c4)nc32)C1 |  | 691 (≈ 1240 µM) |  | 2120 | 40 | 122 | 33 | 3260 | 964 | 3480 | 
